Compound activity from PubChem BioAssay.
Shown are actives, neighbours in structure and some others; about 3.1% of the full set was active somewhere.
F508del corr = F508del CFTR correction, initial screen, CFBE line, single point; activity (quench increase), % at 7.58 µM; AID 720511, 2013; actives 0.36% (n = 350,000); CFBE cells, YFP halide quenching; stimulated with forskolin plus potentiator P3; % fluorescence drop versus neutral controls;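 active = mean added fluorescence quench of at least 8% versus neutral control, with both replicates also reaching 8%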;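 also: cells transiently co-express mutant CFTR-F508del with the halide-sensitive YFP; corrector assay measuring rescue of mutant channel to the surface after 24 h compound exposure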
rRNA inh HTS = reduced GFP signal of wild-type E. coli, primary screen, bacterial rRNA inhibitor project, GFP/RFP fluorescence, OD600, single point; E. coli WT GFP vs humanized-ribosome RFP mutants, 24 h; stronger effect = lower value; DMSO median 0, no signal -100; AID 720706, 2013; GFP signal change (wild-type ribosome), % (no concentration beside the values); actives 1.6% (n = 350,000);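 active = significant combined selectivity score with lowered wild-type GFP, culture density cut under 30%, mutant RFP and density less affected; inactive = any of these conditions unmet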
Cneo AK release = Cryptococcus neoformans cell lysis inducers, primary screen, AK release luminescence, single concentration. C. neoformans lysis, adenylate kinase release luminescence, 4 h; normalised: neutral wells 0, clomiphene wells 100. lysis activity, % at 15 µM. actives 0.2% (n = 360,000);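 active = mean lysis activity across replicates of at least 80%, whatever share of replicates individually reach that level; inactive = mean lysis activity below 80%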
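Signal: Adenylate kinase release luminescence | Assay system: Log-phase Cryptococcus neoformans yeast cells | Input: Cells at 5 × 10^6 per mL | Buffer or medium: Fresh YPD growth medium | Compound: Single dose | Schedule: Static 4 h at 37 °C with compound, 1 h detection | Controls: Clomiphene | Read-out: Luminescence rise reflecting yeast cell lysis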
miR-122 sensor = miR-122 Renilla sensor signal increase in Huh7, primary screen, miR-122 inhibitor project, cell-based, single point, plate reader. activation (reporter increase), % at 12.5 µM. actives 0.3% (n = 340,000). Huh7 miR-122 Renilla luciferase sensor, 48 h; neutral wells = 0, positive control = 100;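 active = mean replicate activation score at least 90 and every replicate individually at or above 90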;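 also: higher luciferase means less miR-122 activity so hits act as miR-122 inhibitors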
HIV Env fusion = inhibitors of HIV-1 Env-driven cell-cell fusion, primary screen, HeLa-JRFL effector, CEM21 target cells, luciferase | inhibition, % at 12.3 µM | actives 1.1% (n = 360,000);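 active = mean replicate inhibition score of at least 50 and every replicate individually at or above 50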;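 also: 0% = plate neutral controls and 100% = maraviroc near 300 nM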
INS-1E GSIS act = GLuc luminescence reporter in INS-1E cells, primary screen for activators of glucose-dependent secretion of insulin; actives 0.61% (n = 370,000); INS-1E GLuc reporter insulin secretion, 2-3 h; activation, % at 16.6 µM;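 active = lowest replicate activation of at least 40%, so every replicate reaches that level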;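 also: 0% = median of neutral control wells and 100% = median of IBMX positive control wells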
Active calls of the source: *; / = no result given; [ ] = dose if it differs, or a comment.

SMILES | F508del corr | rRNA inh HTS | Cneo AK release | miR-122 sensor | HIV Env fusion | INS-1E GSIS act
Cc1ccc(-c2csc3nc[nH]c(=O)c23)c(C)c1 | -7 | -14 | 1 | 3 | 7 | -10
CCCCn1c(SCC(=O)Nc2nnc(CC)s2)nc2c1c(=O)n(C)c(=O)n2C | / | / | 1 | 237* | 2 | /
Cc1ccc(/C=N/NC(=O)c2cccc(S(=O)(=O)Nc3cccc(Cl)c3)c2)o1 | -1 | -21* | / | / | 9 | 4
C=CCN=c1sc(C(=O)OC)cc(=O)n1CC=C | / | / | -1 | -10 | -56 | 50*
C[C@@]12C(=O)N(CCc3c[nH]c4ccccc34)CC(=O)N1[C@H]1c3ccccc3OC[C@@H]1[C@@H]2c1ccccc1 | 2 | 7 | 4 | -4 | 82* | -1
CC[C@H]1OC(=O)[C@H](C)[C@@H](O[C@H]2C[C@@](C)(OC)[C@@H](O)[C@H](C)O2)[C@H](C)[C@@H](O[C@@H]2O[C@H](C)C[C@H](N(C)C)[C@H]2O)[C@](C)(O)C[C@@H](C)C(=O)[C@H](C)[C@@H](O)[C@]1(C)O | 9.0* | / | -2 | 3 | -35 | /
CC(C)(C)OC(=O)C1=CC[C@@H](c2ccc(Cl)c(Cl)c2)N(S(=O)(=O)c2ccc(F)cc2)[C@H]1c1cccc(F)c1 | -3 | 15 | 0 | -4 | 93* | 2
COc1ccc(CCNC(=O)CO/N=C/c2cc3c(cc2Br)OCO3)cc1OC | 1 | -36* | -2 | -2 | 12 | -9
CCCN(CCC)CCCNc1ccc(C(=O)Nc2cccc(OC)c2)cc1[N+](=O)[O-] | -1 | -10 | 1 | -5 | 23 | -8
CCNC(=O)[C@@H]1[C@@H](CO)[C@@H]2Cn3c(cccc3=O)[C@H]1N2C(=O)Nc1cc(F)ccc1F | -1 | 1 | / | / | / | 7
CC(=O)NC(=S)Nc1ccc(NC(=S)NC(=O)/C=C/c2ccco2)cc1 | 14* | -12 | / | / | -8 | -4
CC[C@H](C)Cc1cn([C@@H](CCCCN)C(=O)NCCCCCCCCCCC(=O)N2CCNCC2)nn1 | 4 | 2 | 31 | / | 1 | 40*
O=[N+]([O-])c1ccc(N/N=C/c2c[nH]c3ccccc23)c(S(=O)(=O)Nc2ccc(Cl)cc2)c1 | / | / | -1 | 162* | 13 | 3
C[C@@H]1CN([C@@H](C)CO)C(=O)c2cccc(NS(C)(=O)=O)c2O[C@@H]1CN(C)Cc1ccc2c(c1)OCO2 | -1 | 2 | 0 | 9[16.7 µM] | 10[16.7 µM] | 4
CC=Cc1ccc2n(c1=O)C[C@@H]1[C@@H](CO)[C@H](C(=O)N3CCCCC3)N(Cc3ccccc3)[C@H]21 (mixture of isomers) | -2 | -3 | 106* | 41[16.7 µM] | / | -7
O=C(Nc1ccc(C(=O)N2CCCC2)cc1)c1cccc(C(F)(F)F)c1 | 0 | 8 | -1 | -6 | -3 | 48*
C[C@H]1CN([C@@H](C)CO)C(=O)Cc2cc(NS(=O)(=O)c3ccc(Cl)cc3)ccc2O[C@H]1CN(C)C(=O)Nc1ccc(C(F)(F)F)cc1 | -3 | 1 | 1 | 11[16.7 µM] | 3[16.7 µM] | -16
Cn1c(C(=O)NCCCN2CCN(c3ccccc3F)CC2)cc2c(=O)[nH]c3ccccc3c21 | / | / | -3 | -2 | 94* | /
COCCCNC(=O)[C@@]1(Cc2ccccc2N=[N+]=[N-])N=C(c2ccc(OCCCO)cc2)O[C@H]1c1ccccc1N=[N+]=[N-] | 4 | / | -8 | / | 0[16.7 µM] | /
O=C(O)c1ccccc1Nc1ccc(OC(F)F)cc1 | -2 | -16* | / | / | -17 | -17
COc1cc(/C=C2\SC(=S)N(NS(=O)(=O)c3ccccc3)C2=O)cc(OC)c1OC | -1 | -5 | -1 | -4 | -15 | -12
CCCN(C)C[C@@H]1Oc2ncc(-c3ccccc3)cc2C(=O)N([C@H](C)CO)C[C@H]1C | -2 | / | / | -12[16.7 µM] | -1[16.7 µM] | /
O=C(O)/C=C/C(=O)Nc1ccc2c(c1)C(=O)c1ccccc1C2=O | 0 | -35* | / | / | -18 | 0
O=C(Nc1cccc(Cl)c1N1CCCC1)c1ccc([N+](=O)[O-])o1 | 2 | 1 | -5 | -2 | 7 | -7
CCc1ccc(OCC(=O)NNC(=S)NC(=O)C2CC2)c(Br)c1 | 0 | / | -1 | 10 | 49 | /
SMILES | F508del corr | rRNA inh HTS | Cneo AK release | miR-122 sensor | HIV Env fusion | INS-1E GSIS act
COc1ccc(S(=O)(=O)Nc2cccc3c2O[C@@H](CN(C)S(=O)(=O)c2cn(C)cn2)[C@H](C)CN([C@@H](C)CO)C3=O)cc1 | 4 | 2 | -2 | 1[16.7 µM] | / | 4
COc1ccc2c3c(n(C)c2c1)[C@@H](CO)NCC31CCN(C(=O)Nc2ccccc2F)CC1 | 0 | -1 | / | / | / | 4
CN(CC(=O)NC(=O)NCc1ccccc1)Cc1cccc(Cl)c1Cl | 2 | -38* | -3 | -3 | 12 | -26
C[C@@]12C(=O)Nc3ccc(Cl)cc3C(=O)N1[C@H]1c3cc(Br)ccc3OC[C@@H]1[C@@H]2c1ccccc1 | -1 | 13 | 4 | -12 | 45 | -5
CSc1nsc(SCC(=O)Nc2ccc(O)c(C(=O)O)c2)n1 | 1 | 7 | 4 | / | -9 | 40*
COc1ccc(NC(=O)[C@H](C)NC(N)=O)cc1S(=O)(=O)Nc1cc(C)ccc1Br | 0 | 2 | 7 | 46 | -3 | 24
C=C(C)Cn1c2ccc(NC(=S)NCc3ccccc3F)cc2c(=O)n1C | 0 | -23* | 0 | 5 | 1 | -10
C[C@H](CO)N1C[C@H](C)[C@@H](CN(C)C(=O)C2CCOCC2)Oc2cc(C3=CCCC3)ccc2S1(=O)=O | -2 | 0 | 0 | 26[16.7 µM] | 0[16.7 µM] | -4
